In ChEMBL document CHEMBL1150151, “Dictyoquinazols A, B, and C, new neuroprotective compounds from the mushroom Dictyophora indusiata” (J Nat Prod, 2002):
Activity calls are given as the source filed them. No cut-off for these calls is given here.

Legend:
Cortical neurone [1] = test: Neuroprotective activity against AMPA-induced neurotoxicity in ICR mouse cortical neurons preincubated for 1 hr before AMPA challenge measured after 24 hrs by MTT assay; format: functional
Method in brief: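 Primary cortical cultures from gestation day 15 ICR mouse embryos, grown 12 days in B27-supplemented neurobasal medium, switched to neurobasal without supplement. Compound in methanol (0.1% final), added 1 h before 80 μM AMPA, then 24 h. Viability read by MTT (1 mg/mL, 1 h, 37 °C; DMSO-dissolved formazan at 540 nm), expressed relative to control and excitotoxin-alone wells.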

Cortical neurone [2] = test: Neuroprotective activity against glutamate-induced neurotoxicity in ICR mouse cortical neurons at 5 to 10 uM preincubated for 1 hr before glutamate challenge measured after 24 hrs by MTT assay; format: functional
Method in brief: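 Cortical neurons from E15 ICR mouse embryos, matured 12 days, supplement-free neurobasal during assay. 1 h compound pretreatment (0.1% methanol final), then 20 μM glutamate, kept 24 h. MTT 1 mg/mL for 1 h at 37 °C, formazan dissolved in DMSO, absorbance 540 nm; percent protection from control and glutamate-only OD.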

Cortical neurone [3] = test: Neuroprotective activity against kainate-induced neurotoxicity in ICR mouse cortical neurons preincubated for 1 hr before kainate challenge measured after 24 hrs by MTT assay; format: functional
Method in brief: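 Mouse (ICR, gestation day 15) cortical neuron cultures used at day 12 in neurobasal medium lacking supplement. Compound in methanol (0.1% final) given 1 h ahead of 200 μM kainate; incubation 24 h more. Viability by MTT (1 mg/mL, 1 h), DMSO-solubilised formazan at 540 nm, scaled between kainate-alone and untreated control.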

[4] = Neuroprotective activity against glutamate-induced neurotoxicity in primary cultured mouse cortical neurons preincubated for 1 hr before glutamate challenge measured after 24 hrs by MTT assay
[5] = test system: Radical scavenging activity; test: Antioxidant activity assessed as superoxide and DPPH radical scavenging activity; format: functional
[6] = Inhibition of monoamine oxidase at 60 to 100 uM
Cortical neurone [7] = test: Neuroprotective activity against NMDA-induced neurotoxicity in ICR mouse cortical neurons preincubated for 1 hr before NMDA challenge measured after 24 hrs by MTT assay; format: functional
Method in brief: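 12-day ICR mouse (E15) cortical cultures in neurobasal medium without supplement. Pretreatment with compound (methanol vehicle, 0.1% final) for 1 h, then 40 μM NMDA for 24 h. Compound range 10 to 30 μM. Survival by MTT reduction, formazan in DMSO read at 540 nm, normalised as (toxin+compound − toxin)/(control − toxin) × 100.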

With COc1ccc(N2CN(C=O)c3ccc(OC)cc3C2=O)c(CO)c1 the Activity (Cortical neurone [1]) was “inactive”, the Activity (Cortical neurone [2]) was “Active” and the Activity (Cortical neurone [3]) was “inactive”. The Activity [4] was “inactive”, the Activity [5] was “inactive” and the Activity [6] was “Active”. For the same compound, the Activity (Cortical neurone [7]) was “Dose-dependent effect”.

In the case of COc1ccc2c(c1)CN(c1ccc(OC)cc1CO)CN2C=O, the Activity (Cortical neurone [1]) is reported as “inactive”, the Activity (Cortical neurone [2]) is reported as “Active” and the Activity (Cortical neurone [3]) is reported as “inactive”. The Activity [4] was “inactive”, the Activity [5] was “inactive” and the Activity [6] was “Active”. The Activity (Cortical neurone [7]) was “Dose-dependent effect”.

With COc1ccc(-n2cnc3ccc(OC)cc3c2=O)c(CO)c1 the Activity (Cortical neurone [1]) was “inactive”, the Activity (Cortical neurone [2]) was “Active” and the Activity (Cortical neurone [3]) was “inactive”. The Activity [4] was “inactive”, the Activity [5] was “inactive” and the Activity [6] was “Active”. The Activity (Cortical neurone [7]) was “Dose-dependent effect”.
